Reference: ChEMBL document CHEMBL1212830, “The structure-activity relationship of the 3-oxy site in the anticonvulsant (R)-N-benzyl 2-acetamido-3-methoxypropionamide” (J Med Chem, 2010)

Tests used:
[1] = tested on: Rattus norvegicus; assay: Anticonvulsant activity in po dosed albino Sprague-Dawley rat assessed as protection against maximal electroshock-induced seizure; format: functional; details: albino Spague-Dawley
Outline: (§1)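 Maximal electroshock (MES) seizure test within the NINDS Anticonvulsant Screening Program. Protection is scored as block of induced hind limb extension. Mice are dosed ip and rats po.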

[2] = tested on: Rattus norvegicus; assay: Protective index, ratio of neurotoxicity TD50 to anticonvulsant ED50 for po dosed albino Spague-Dawley rat; format: functional
Outline: (§2)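 Protective index is calculated as rotorod TD50 divided by MES ED50, both in mg/kg and from the same species and route (mice ip, rats po).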

[3] = tested on: Mus musculus; assay: Anticonvulsant activity in ip dosed albino Carworth Farms number 1 mouse assessed as protection against maximal electroshock-induced seizure; format: functional; details: albino Carworth Farms number 1, ip; outline: as §1
[4] = Neurotoxicity in po dosed albino Sprague-Dawley rat by rotarod test; format: toxicity, organism-based, albino Spague-Dawley; details: in vivo
Outline: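 Rotorod test for behavioural neurotoxicity (mice ip, rats po). Median dose causing neurological impairment in 50% of animals (TD50, mg/kg) is determined only for compounds active in the MES test. The highest rat dose tested was 500 mg/kg.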

[5] = tested on: Mus musculus; assay: Anticonvulsant activity in ip dosed 6 Hz psychomotor seizure model of albino Carworth Farms number 1 mouse assessed as protection against seizure; format: functional; details: albino Carworth Farms number 1, ip
Outline: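 Psychomotor 6 Hz seizure test at 32 mA in mice, compound given intraperitoneally, run within the NINDS Anticonvulsant Screening Program. Median effective dose (ED50) in mg/kg from quantitative screening.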

[6] = Neurotoxicity in ip dosed albino Sprague-Dawley rat by rotarod test; format: toxicity, organism-based, albino Spague-Dawley; details: in vivo
[7] = tested on: Rattus norvegicus; assay: Anticonvulsant activity in ip dosed albino Sprague-Dawley rat assessed as protection against maximal electroshock-induced seizure; format: functional; details: albino Spague-Dawley
Outline: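 Run under the NINDS Anticonvulsant Screening Program. Rats received compound intraperitoneally as a stated exception to the usual oral rat route. Protection meant blocking hind-limb extension in the maximal electroshock test. ED50 was derived from quantitative dose-response screening of compounds with significant activity.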

[8] = Neurotoxicity in ip dosed albino Carworth Farms number 1 mouse by rotarod test; format: toxicity, organism-based; details: in vivo
[9] = tested on: Mus musculus; assay: Protective index, ratio of neurotoxicity TD50 to anticonvulsant ED50 for ip dosed albino Carworth Farms number 1 mouse; format: functional; outline: as §2
[10] = tested on: Rattus norvegicus; assay: Neurotoxicity in albino Sprague-Dawley rat assessed as induction of ataxia at up to 3000 mg/kg, po by rotarod test; format: toxicity, organism-based, albino Spague-Dawley; parameters: dose 3000 mg/kg, route oral; details: in vivo
Outline: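 Rats were dosed orally. Median neurotoxic dose (TD50) was taken from behavioural neurological impairment, judged with the rotarod test. It was determined only for compounds with significant activity in the maximal electroshock test. Testing was done under the NINDS Anticonvulsant Screening Program procedures.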

Structure (SMILES) | ED50 [1] | Ratio TD50/ED50 [2] | ED50 [3] | TD50 [4] | ED50 [5] | TD50 [6] | ED50 [7] | TD50 [8] | Ratio TD50/ED50 [9] | Activity [10]
C#CCOC[C@@H](NC(C)=O)C(=O)NCc1ccccc1 | 7.9 mg/kg | >63 | 16 mg/kg | > 500 mg/kg | 29 mg/kg | – | – | – | – | –
CC(=O)N[C@H](COCCN=[N+]=[N-])C(=O)NCc1ccccc1 | > 40 mg/kg | >13 | 100 mg/kg | – | 44 mg/kg | 78 mg/kg | 5.7 mg/kg | – | – | –
CC(=O)N[C@H](COCCN=C=S)C(=O)NCc1ccccc1 | < 30 mg/kg | – | > 300 mg/kg | > 30 mg/kg | – | – | – | 100 mg/kg | – | –
[2H]C([2H])([2H])OC[C@@H](NC(C)=O)C(=O)NCc1ccccc1 | 5.2 mg/kg | – | – | 200 mg/kg | – | – | – | – | – | –
CC(=O)N[C@H](COC1CCCCC1)C(=O)NCc1ccccc1 | 30 mg/kg | – | 100 mg/kg | > 30 mg/kg | – | – | – | 300 mg/kg | – | –
CC#CCOC[C@@H](NC(C)=O)C(=O)NCc1ccccc1 | 6.4 mg/kg | – | 30 mg/kg | > 500 mg/kg | – | – | – | 30 mg/kg | – | –
CC(=O)N[C@H](COCC1CCCCC1)C(=O)NCc1ccccc1 | – | – | 100 mg/kg | – | – | – | – | 300 mg/kg | – | –
CC(=O)N[C@H](COCc1ccccc1)C(=O)NCc1ccccc1 | > 30 mg/kg | – | 64 mg/kg | > 30 mg/kg | – | – | – | 200 mg/kg | 3.2 | –
C=CCCOC[C@@H](NC(C)=O)C(=O)NCc1ccccc1 | 17 mg/kg | >29 | 30 mg/kg | > 500 mg/kg | – | – | – | 100 mg/kg | – | –
CC(=O)N[C@H](COCCC1CC1)C(=O)NCc1ccccc1 | > 30 mg/kg | – | 46 mg/kg | > 30 mg/kg | – | – | – | 85 mg/kg | 1.9 | –
C#CCCOC[C@@H](NC(C)=O)C(=O)NCc1ccccc1 | 11 mg/kg | >23 | 30 mg/kg | 250 mg/kg | – | – | – | 30 mg/kg | – | –
CC(=O)N[C@H](COCCc1ccccc1)C(=O)NCc1ccccc1 | > 30 mg/kg | – | 100 mg/kg | > 30 mg/kg | – | – | – | 100 mg/kg | – | –
CC(=O)N[C@H](COCCC1(C)N=N1)C(=O)NCc1ccccc1 | 44 mg/kg | >11 | 30 mg/kg | > 500 mg/kg | – | – | – | 100 mg/kg | – | –
CC(=O)N[C@H](COCCC=O)C(=O)NCc1ccccc1 | > 100 mg/kg | – | > 300 mg/kg | – | – | – | – | > 300 mg/kg | – | –
CC(=O)NCCOC[C@@H](NC(C)=O)C(=O)NCc1ccccc1 | > 30 mg/kg | – | > 300 mg/kg | > 30 mg/kg | – | – | – | > 300 mg/kg | – | –
COCc1cn(CCOC[C@@H](NC(C)=O)C(=O)NCc2ccccc2)nn1 | – | – | > 300 mg/kg | – | > 100 mg/kg | – | – | > 300 mg/kg | – | –
COCCOC[C@@H](NC(C)=O)C(=O)NCc1ccccc1 | – | – | 30 mg/kg | – | – | – | – | 300 mg/kg | – | –
CC(=O)N[C@H](COC(C)C)C(=O)NCc1ccccc1 | 8.6 mg/kg | >58 | 23 mg/kg | > 500 mg/kg | 23 mg/kg | – | – | – | 3.3 | –
CCOC[C@@H](NC(C)=O)C(=O)NCc1ccccc1 | 5.6 mg/kg | >89 | 7.9 mg/kg | > 500 mg/kg | – | – | – | – | 5.6 | –
COCCOCCOC[C@@H](NC(C)=O)C(=O)NCc1ccccc1 | > 30 mg/kg | – | > 300 mg/kg | > 50 mg/kg | > 100 mg/kg | – | – | > 300 mg/kg | – | –
CC(=O)N[C@H](COC(C)(C)C)C(=O)NCc1ccccc1 | – | – | 30 mg/kg | – | – | – | – | 300 mg/kg | – | –
CC(=O)N[C@H](COc1ccccc1)C(=O)NCc1ccccc1 | – | – | 100 mg/kg | – | – | – | – | > 600 mg/kg | – | –
CC(=O)N[C@H](COCCC1CO1)C(=O)NCc1ccccc1 (mixture of isomers) | – | – | > 300 mg/kg | – | – | – | – | > 300 mg/kg | – | –
C=CCOCC(NC(C)=O)C(=O)NCc1ccccc1 (racemic) | – | – | 30 mg/kg | – | – | – | – | 30 mg/kg | – | –
COC[C@@H](NC(C)=O)C(=O)NCc1ccccc1 [LACOSAMIDE] | – | – | – | > 500 mg/kg | – | – | – | – | – | –
CCC1(c2ccccc2)C(=O)NC(=O)NC1=O [PHENOBARBITAL] | 9.1 mg/kg | – | 22 mg/kg | – | – | – | – | – | – | –
O=C1NC(=O)C(c2ccccc2)(c2ccccc2)N1 [PHENYTOIN] | 30 mg/kg | – | – | – | – | – | – | – | – | Non-toxic
CCCC(CCC)C(=O)O [VALPROIC ACID] | – | – | 270 mg/kg | – | – | – | – | – | – | –
